# According to ChEMBL document CHEMBL5058577, “EUbOPEN Chemogenomics Library 2 (Multiplex)” (2022):
# Tested on: HEK-293T
# Assay: Multiplex assay against HEK293T
# Type: toxicity, cell-based
# Conditions: human
# In short: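 Hoechst33342, BioTracker Green Microtubule Cytoskeleton Dye, MitoTracker Red and Annexin V Alexa Fluor 680 were added to live cells at seeding, and imaging on a CQ1 microscope at 37°C and 5% CO2 followed compound addition. Gating by CellPathfinder machine learning separated cells into Hoechst high-intensity objects or normal cells, then normal cells into healthy, pyknosed or fragmented nuclei, then pyknosed cells into mitotic or apoptotic. Per cents of healthy-nucleus cells are reported for the tubulin, mitochondrial-mass and membrane-permeability phenotypes.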
# [1] = 12 h, 1 µM, compound concentration 1 uM, replicate 1
# [2] = 12 h, 1 µM, compound concentration 1 uM, replicate 2
# [3] = 12 h, 10 µM, compound concentration 10 uM, replicate 1
# [4] = 12 h, 10 µM, compound concentration 10 uM, replicate 2
# [5] = 24 h, 1 µM, compound concentration 1 uM, replicate 1
# [6] = 24 h, 1 µM, compound concentration 1 uM, replicate 2
# [7] = 24 h, 10 µM, compound concentration 10 uM, replicate 1
# [8] = 24 h, 10 µM, compound concentration 10 uM, replicate 2
# [9] = 48 h, 1 µM, compound concentration 1 uM, replicate 1
# [10] = 48 h, 1 µM, compound concentration 1 uM, replicate 2
# [11] = 48 h, 10 µM, compound concentration 10 uM, replicate 1
# [12] = 48 h, 10 µM, compound concentration 10 uM, replicate 2
compound,measurement,setting,value
Cc1cccc(NC(=O)CN2CCC(c3ccccn3)CC2)c1.Cl.Cl,Population Apoptotic (%),[1],34%
same,Population Fragmented Nuclei (%),[1],7%
same,Population Healthy Nuclei (%),[1],76%
same,Population Hoechst High Intensity Objects (%),[1],5%
same,Population Membrane Permeable-Phenotype (%),[1],0%
same,Population Mitochondria Different-Phenotype (%),[1],54%
same,Population Mitotic Cells (%),[1],65%
same,Population Normal (%),[1],94%
same,Population Pyknosed Nuclei (%),[1],15%
same,Population Tubulin-Different-Phenotype (%),[1],33%
same,Total Cell Count,[1],348
same,Population Apoptotic (%),[2],46%
same,Population Fragmented Nuclei (%),[2],5%
same,Population Healthy Nuclei (%),[2],82%
same,Population Hoechst High Intensity Objects (%),[2],3%
same,Population Mitotic Cells (%),[2],53%
same,Population Normal (%),[2],96%
same,Population Pyknosed Nuclei (%),[2],11%
same,Population Tubulin-Different-Phenotype (%),[2],22%
same,Total Cell Count,[2],277
same,Population Apoptotic (%),[3],61%
same,Population Fragmented Nuclei (%),[3],6%
same,Population Healthy Nuclei (%),[3],71%
same,Population Hoechst High Intensity Objects (%),[3],9%
same,Population Membrane Permeable-Phenotype (%),[3],0%
same,Population Mitochondria Different-Phenotype (%),[3],63%
same,Population Mitotic Cells (%),[3],38%
same,Population Normal (%),[3],90%
same,Population Pyknosed Nuclei (%),[3],21%
same,Population Tubulin-Different-Phenotype (%),[3],50%
same,Total Cell Count,[3],291
same,Population Apoptotic (%),[4],43%
same,Population Fragmented Nuclei (%),[4],10%
same,Population Healthy Nuclei (%),[4],70%
same,Population Hoechst High Intensity Objects (%),[4],14%
same,Population Mitochondria Different-Phenotype (%),[4],79%
same,Population Mitotic Cells (%),[4],56%
same,Population Normal (%),[4],85%
same,Population Pyknosed Nuclei (%),[4],18%
same,Population Tubulin-Different-Phenotype (%),[4],35%
same,Total Cell Count,[4],273
same,Population Apoptotic (%),[5],32%
same,Population Fragmented Nuclei (%),[5],8%
same,Population Healthy Nuclei (%),[5],81%
same,Population Hoechst High Intensity Objects (%),[5],3%
same,Population Membrane Permeable-Phenotype (%),[5],0%
same,Population Mitochondria Different-Phenotype (%),[5],30%
same,Population Mitotic Cells (%),[5],67%
same,Population Normal (%),[5],96%
same,Population Pyknosed Nuclei (%),[5],9%
same,Population Tubulin-Different-Phenotype (%),[5],22%
same,Total Cell Count,[5],451
same,Population Apoptotic (%),[6],45%
same,Population Fragmented Nuclei (%),[6],10%
same,Population Healthy Nuclei (%),[6],79%
same,Population Hoechst High Intensity Objects (%),[6],4%
same,Population Mitochondria Different-Phenotype (%),[6],44%
same,Population Mitotic Cells (%),[6],54%
same,Population Normal (%),[6],95%
same,Population Pyknosed Nuclei (%),[6],10%
same,Population Tubulin-Different-Phenotype (%),[6],18%
same,Total Cell Count,[6],339
same,Population Apoptotic (%),[7],59%
same,Population Fragmented Nuclei (%),[7],8%
same,Population Healthy Nuclei (%),[7],74%
same,Population Hoechst High Intensity Objects (%),[7],7%
same,Population Membrane Permeable-Phenotype (%),[7],0%
same,Population Mitochondria Different-Phenotype (%),[7],60%
same,Population Mitotic Cells (%),[7],40%
same,Population Normal (%),[7],92%
same,Population Pyknosed Nuclei (%),[7],17%
same,Population Tubulin-Different-Phenotype (%),[7],38%
same,Total Cell Count,[7],350
same,Population Apoptotic (%),[8],50%
same,Population Fragmented Nuclei (%),[8],11%
same,Population Healthy Nuclei (%),[8],75%
same,Population Mitochondria Different-Phenotype (%),[8],64%
same,Population Mitotic Cells (%),[8],50%
same,Population Pyknosed Nuclei (%),[8],13%
same,Population Tubulin-Different-Phenotype (%),[8],26%
same,Total Cell Count,[8],348
same,Population Apoptotic (%),[9],30%
same,Population Fragmented Nuclei (%),[9],13%
same,Population Healthy Nuclei (%),[9],76%
same,Population Hoechst High Intensity Objects (%),[9],2%
same,Population Membrane Permeable-Phenotype (%),[9],0%
same,Population Mitochondria Different-Phenotype (%),[9],25%
same,Population Mitotic Cells (%),[9],69%
same,Population Normal (%),[9],97%
same,Population Pyknosed Nuclei (%),[9],9%
same,Population Tubulin-Different-Phenotype (%),[9],21%
same,Total Cell Count,[9],688
same,Population Apoptotic (%),[10],46%
same,Population Fragmented Nuclei (%),[10],8%
same,Population Healthy Nuclei (%),[10],83%
same,Population Hoechst High Intensity Objects (%),[10],4%
same,Population Mitochondria Different-Phenotype (%),[10],24%
same,Population Mitotic Cells (%),[10],53%
same,Population Normal (%),[10],95%
same,Population Pyknosed Nuclei (%),[10],8%
same,Population Tubulin-Different-Phenotype (%),[10],13%
same,Total Cell Count,[10],524
same,Population Apoptotic (%),[11],46%
same,Population Fragmented Nuclei (%),[11],13%
same,Population Healthy Nuclei (%),[11],75%
same,Population Hoechst High Intensity Objects (%),[11],4%
same,Population Membrane Permeable-Phenotype (%),[11],0%
same,Population Mitochondria Different-Phenotype (%),[11],45%
same,Population Mitotic Cells (%),[11],53%
same,Population Normal (%),[11],95%
same,Population Pyknosed Nuclei (%),[11],10%
same,Population Tubulin-Different-Phenotype (%),[11],26%
same,Total Cell Count,[11],515
same,Population Apoptotic (%),[12],48%
same,Population Fragmented Nuclei (%),[12],16%
same,Population Healthy Nuclei (%),[12],76%
same,Population Hoechst High Intensity Objects (%),[12],2%
same,Population Mitochondria Different-Phenotype (%),[12],37%
same,Population Mitotic Cells (%),[12],51%
same,Population Normal (%),[12],97%
same,Population Pyknosed Nuclei (%),[12],7%
same,Population Tubulin-Different-Phenotype (%),[12],20%
same,Total Cell Count,[12],544
